{
  "source": "ChEMBL document CHEMBL4680373",
  "about": "“Evaluation of 5-(Trifluoromethyl)-1,2,4-oxadiazole-Based Class IIa HDAC Inhibitors for Huntington's Disease” (ACS Med Chem Lett, 2021)",
  "key": {"[1]": {"assay": "Toxicity in CBAxC57BL/6J mouse assessed as effect on locomotor activity at 10 to 100 mg/kg, po bid for 14.5 days", "assay_type": "organism-based", "settings": "in vivo, 348 h, dose 10-100 mg/kg, time 14.5 day; call rule not given here", "method_in_brief": "(§1)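 R6/2 HD mice and wild-type littermates, male and female, were dosed orally b.i.d. at 10, 30 or 100 mg/kg or with vehicle for 14.5 days. Vehicle was 10% (w/v) hydroxypropyl-β-cyclodextrin in 50 mM citrate buffer. Body weight, body temperature, passive observations and active manipulation scores were recorded. Blood and brain were collected 2 h after the final dose.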"}, "[2]": {"assay": "In vivo inhibition of Class 1 HDAC in CBAxC57BL/6J mouse brain assessed as increase in H4K12 acetylation at 30 to 100 mg/kg, po bid for 14.5 days by dot blot technique", "assay_type": "organism-based", "settings": "348 h, dose 30-100 mg/kg, time 14.5 day", "method_in_brief": "(§2)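 R6/2 and wild-type littermate mice of both sexes were dosed orally b.i.d. for 14.5 days with 10, 30 or 100 mg/kg or vehicle (10% w/v hydroxypropyl-β-cyclodextrin in 50 mM citrate buffer). Half-brains were collected 2 h after the last dose. Dot blots measured global and H4K12 acetylation; Western blots measured H3, H4 and tubulin acetylation. Genotypes were pooled.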"}, "[3]": {"assay": "Toxicity in CBAxC57BL/6J mouse assessed as effect on retropulsion at 10 to 100 mg/kg, po bid for 14.5 days", "assay_type": "organism-based", "settings": "in vivo, 348 h, dose 10-100 mg/kg, time 14.5 day", "method_in_brief": "as §1"}, "[4]": {"assay": "Toxicity in CBAxC57BL/6J mouse assessed as effect on shallow respiration at 10 to 100 mg/kg, po bid for 14.5 days", "assay_type": "organism-based", "settings": "in vivo, 348 h, dose 10-100 mg/kg, time 14.5 day", "method_in_brief": "as §1"}, "[5]": {"target": "Muscarinic acetylcholine receptor M2 (Homo sapiens, UniProt P08172)", "assay": "Displacement of [3H]AF-DX384 from human recombinant M2 receptor incubated for 1 hr by radiometric scintillation counting analysis"}, "[6]": {"assay": "Toxicity in CBAxC57BL/6J mouse assessed as effect on straub tail at 10 to 100 mg/kg, po bid for 14.5 days", "assay_type": "organism-based", "settings": "in vivo, 348 h, dose 10-100 mg/kg, time 14.5 day", "method_in_brief": "as §1"}, "[7]": {"target": "Cav1.2 (voltage-dependent L-type calcium channel subunit alpha-1C) (Rattus norvegicus, UniProt P22002)", "sequence (P22002 whole entry)": "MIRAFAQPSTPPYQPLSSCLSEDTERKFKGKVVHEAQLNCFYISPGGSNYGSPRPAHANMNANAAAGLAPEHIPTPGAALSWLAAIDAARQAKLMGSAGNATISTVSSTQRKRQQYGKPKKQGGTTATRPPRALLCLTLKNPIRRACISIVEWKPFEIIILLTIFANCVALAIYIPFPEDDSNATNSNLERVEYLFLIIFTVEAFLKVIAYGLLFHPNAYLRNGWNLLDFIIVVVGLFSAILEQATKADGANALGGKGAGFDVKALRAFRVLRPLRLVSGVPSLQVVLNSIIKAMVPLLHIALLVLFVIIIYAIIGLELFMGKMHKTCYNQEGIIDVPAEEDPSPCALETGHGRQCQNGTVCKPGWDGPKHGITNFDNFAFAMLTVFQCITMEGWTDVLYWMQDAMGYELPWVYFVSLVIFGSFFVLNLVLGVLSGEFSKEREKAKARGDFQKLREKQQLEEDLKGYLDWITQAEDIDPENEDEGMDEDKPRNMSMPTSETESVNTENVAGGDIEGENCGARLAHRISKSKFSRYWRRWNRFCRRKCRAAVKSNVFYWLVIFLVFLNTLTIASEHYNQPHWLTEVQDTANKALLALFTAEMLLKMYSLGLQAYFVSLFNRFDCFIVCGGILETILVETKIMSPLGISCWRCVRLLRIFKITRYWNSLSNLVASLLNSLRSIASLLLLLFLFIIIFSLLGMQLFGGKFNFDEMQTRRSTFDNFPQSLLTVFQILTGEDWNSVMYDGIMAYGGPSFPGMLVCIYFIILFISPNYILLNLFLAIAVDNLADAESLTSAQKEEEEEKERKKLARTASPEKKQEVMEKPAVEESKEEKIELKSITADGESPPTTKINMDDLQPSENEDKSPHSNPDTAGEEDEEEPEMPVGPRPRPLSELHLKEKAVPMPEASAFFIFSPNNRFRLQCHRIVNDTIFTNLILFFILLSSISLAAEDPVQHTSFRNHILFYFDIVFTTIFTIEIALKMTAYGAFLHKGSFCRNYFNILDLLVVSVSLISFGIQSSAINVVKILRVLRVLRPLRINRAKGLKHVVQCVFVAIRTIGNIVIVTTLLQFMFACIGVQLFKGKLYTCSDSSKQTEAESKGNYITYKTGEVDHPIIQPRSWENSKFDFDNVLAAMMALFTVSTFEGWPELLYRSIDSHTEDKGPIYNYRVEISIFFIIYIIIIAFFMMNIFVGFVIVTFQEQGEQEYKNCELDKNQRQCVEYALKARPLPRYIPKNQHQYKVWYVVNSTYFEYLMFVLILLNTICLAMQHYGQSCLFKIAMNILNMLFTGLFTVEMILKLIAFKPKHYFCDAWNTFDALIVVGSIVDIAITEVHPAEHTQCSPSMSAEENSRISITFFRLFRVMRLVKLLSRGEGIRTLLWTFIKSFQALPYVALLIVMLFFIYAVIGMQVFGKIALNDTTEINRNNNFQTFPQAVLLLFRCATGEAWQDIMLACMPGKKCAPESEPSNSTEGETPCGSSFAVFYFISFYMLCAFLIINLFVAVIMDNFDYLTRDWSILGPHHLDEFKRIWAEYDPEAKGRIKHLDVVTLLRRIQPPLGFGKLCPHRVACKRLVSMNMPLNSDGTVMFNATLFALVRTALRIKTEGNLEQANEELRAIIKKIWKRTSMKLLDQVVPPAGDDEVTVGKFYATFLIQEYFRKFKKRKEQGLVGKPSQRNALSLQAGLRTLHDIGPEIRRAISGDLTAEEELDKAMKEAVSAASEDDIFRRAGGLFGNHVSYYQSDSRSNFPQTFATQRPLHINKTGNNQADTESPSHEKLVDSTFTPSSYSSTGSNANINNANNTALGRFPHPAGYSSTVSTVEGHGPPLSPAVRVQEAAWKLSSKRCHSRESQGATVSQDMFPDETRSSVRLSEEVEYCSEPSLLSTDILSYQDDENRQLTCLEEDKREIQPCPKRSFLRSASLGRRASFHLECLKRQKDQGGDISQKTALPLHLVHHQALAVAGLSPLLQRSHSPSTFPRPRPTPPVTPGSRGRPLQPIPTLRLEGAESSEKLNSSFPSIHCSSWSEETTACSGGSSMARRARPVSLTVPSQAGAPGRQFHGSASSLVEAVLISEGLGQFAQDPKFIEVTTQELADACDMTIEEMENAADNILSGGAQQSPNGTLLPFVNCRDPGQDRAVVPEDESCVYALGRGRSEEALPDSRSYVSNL", "assay": "Displacement of [3H]Diltiazem from Cav1.2 in rat brain at 10 uM incubated for 120 mins by radiometric scintillation counting analysis", "assay_type": "tissue-based", "settings": "probe [3H]Diltiazem", "method_in_brief": "(§3)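 Broad selectivity panel of binding, cellular, functional and enzymatic assays run by a contract lab. Each test was done at a single 10 μM concentration and reported as percent inhibition.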"}, "[8]": {"target": "Histone deacetylase 5 (Homo sapiens, UniProt Q9UQL6)", "assay": "Inhibition of HDAC5 (unknown origin) using Boc Lys(TFA) as substrate by fluorogenic assay", "method_in_brief": "(§4)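 Biochemical HDAC isoform assay with the artificial fluorogenic substrate Boc-Lys-(TFA)-AMC, which is specific to class IIa enzymes and HDAC8. IC50 taken as the geometric mean of three experiments.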"}, "[9]": {"target": "Cytochrome P450 2C9 (Homo sapiens, UniProt P11712)", "assay": "Inhibition of CYP2C9 in human liver microsomes using diclofenac as substrate incubated for 15 mins by LC-MS/MS analysis", "assay_type": "ADME"}, "[10]": {"assay": "Toxicity in CBAxC57BL/6J mouse assessed as effect on head tremor at 10 to 100 mg/kg, po bid for 14.5 days", "assay_type": "organism-based", "settings": "in vivo, 348 h, dose 10-100 mg/kg, time 14.5 day", "method_in_brief": "as §1"}, "[11]": {"assay": "Unbound fraction in mouse brain", "assay_type": "ADME, tissue-based", "method_in_brief": "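Unbound fraction measured in mouse brain homogenate.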"}, "[12]": {"target": "T1, Histone deacetylase 4 (Homo sapiens, UniProt P56524)", "T1 sequence (P56524 whole entry)": "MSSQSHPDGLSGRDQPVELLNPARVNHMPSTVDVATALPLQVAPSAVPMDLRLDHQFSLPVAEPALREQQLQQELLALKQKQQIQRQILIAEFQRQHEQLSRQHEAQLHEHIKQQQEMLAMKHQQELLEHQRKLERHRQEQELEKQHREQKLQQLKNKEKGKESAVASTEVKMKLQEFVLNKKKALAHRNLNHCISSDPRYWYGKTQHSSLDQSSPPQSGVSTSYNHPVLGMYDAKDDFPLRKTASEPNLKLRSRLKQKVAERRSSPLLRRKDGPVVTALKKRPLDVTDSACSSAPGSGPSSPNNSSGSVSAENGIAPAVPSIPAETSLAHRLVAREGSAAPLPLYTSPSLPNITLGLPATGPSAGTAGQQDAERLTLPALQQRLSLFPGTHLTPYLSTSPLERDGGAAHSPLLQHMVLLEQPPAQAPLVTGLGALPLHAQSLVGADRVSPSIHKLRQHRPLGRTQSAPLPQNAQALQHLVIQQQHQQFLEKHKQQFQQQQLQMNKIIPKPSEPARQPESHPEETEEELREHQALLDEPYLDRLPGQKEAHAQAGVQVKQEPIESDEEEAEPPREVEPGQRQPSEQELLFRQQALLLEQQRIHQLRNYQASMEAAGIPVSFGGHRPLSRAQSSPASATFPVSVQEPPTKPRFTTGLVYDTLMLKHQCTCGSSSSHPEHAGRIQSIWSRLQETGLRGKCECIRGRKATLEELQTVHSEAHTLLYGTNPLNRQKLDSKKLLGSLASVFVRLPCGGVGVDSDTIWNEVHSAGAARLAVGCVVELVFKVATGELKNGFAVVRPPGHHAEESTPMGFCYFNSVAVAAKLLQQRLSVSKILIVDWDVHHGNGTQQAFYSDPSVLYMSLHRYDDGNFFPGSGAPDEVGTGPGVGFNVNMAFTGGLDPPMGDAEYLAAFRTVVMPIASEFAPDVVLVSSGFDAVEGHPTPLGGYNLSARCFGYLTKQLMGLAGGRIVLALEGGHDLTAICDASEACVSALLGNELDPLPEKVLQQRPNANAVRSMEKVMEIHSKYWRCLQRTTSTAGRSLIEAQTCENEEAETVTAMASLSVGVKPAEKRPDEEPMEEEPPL", "assay": "Inhibition of HDAC4 (unknown origin) using Boc Lys(TFA) as substrate by fluorogenic assay", "method_in_brief": "as §4"}, "[13]": {"assay": "Toxicity in CBAxC57BL/6J mouse assessed as effect on irritability at 10 to 100 mg/kg, po bid for 14.5 days", "assay_type": "organism-based", "settings": "in vivo, 348 h, dose 10-100 mg/kg, time 14.5 day", "method_in_brief": "as §1"}, "[14]": {"assay": "Time during which drug concentration exceeds the IC50 for inhibition of human Class 2A HDAC in C57BL/6J mouse brain at 30 mg/kg, po administered via gavage by LC-MS/MS analysis", "assay_type": "organism-based", "settings": "in vivo", "method_in_brief": "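Single oral gavage doses of 10, 30 or 100 mg/kg were given to C57/BL6 mice. Brain and blood were sampled from 0.25 to 12 h and compound measured by LC-MS/MS. The time that total brain exposure stayed above the class IIa cellular IC50 was then estimated.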"}, "[15]": {"target": "T2, Histone deacetylase 8 (Homo sapiens, UniProt Q9BY41)", "T2 sequence (Q9BY41 whole entry)": "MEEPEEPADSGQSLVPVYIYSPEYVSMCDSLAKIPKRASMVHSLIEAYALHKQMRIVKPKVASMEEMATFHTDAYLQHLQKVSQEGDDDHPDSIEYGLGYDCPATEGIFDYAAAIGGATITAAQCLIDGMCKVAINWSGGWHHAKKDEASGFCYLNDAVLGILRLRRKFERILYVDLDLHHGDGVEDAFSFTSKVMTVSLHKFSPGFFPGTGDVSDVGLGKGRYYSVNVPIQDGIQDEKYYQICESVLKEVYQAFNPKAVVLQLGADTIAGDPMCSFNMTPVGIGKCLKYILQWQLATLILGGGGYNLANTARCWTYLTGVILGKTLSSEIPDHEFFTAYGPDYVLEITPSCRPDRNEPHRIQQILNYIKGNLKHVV", "assay": "Inhibition of HDAC8 (unknown origin) using Boc-Lys(TFA) as substrate by fluorogenic assay", "method_in_brief": "as §4"}, "[16]": {"assay": "In vivo inhibition of Class 2B HDAC in C57BL/6J mouse brain assessed as increase in tubulin acetylation administered orally via gavage measured after 2 hrs by western blot analysis", "assay_type": "organism-based", "settings": "po, dose 10-100 mg/kg", "method_in_brief": "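Brain samples were taken 2 h after single oral gavage doses (10, 30, 100 mg/kg). Western blots probed H3, H4 and tubulin acetylation, each normalized to its own total-protein band. Comparison was against samples taken 5 min after a 10 mg/kg dose.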"}, "[17]": {"target": "T1, Histone deacetylase 4", "assay": "Inhibition of human recombinant HDAC4 at 10 uM incubated for 30 mins by fluorometry", "method_in_brief": "as §3"}, "[18]": {"assay": "Toxicity in CBAxC57BL/6J mouse assessed as effect on touch escape at 10 to 100 mg/kg, po bid for 14.5 days", "assay_type": "organism-based", "settings": "in vivo, 348 h, dose 10-100 mg/kg, time 14.5 day", "method_in_brief": "as §1"}, "[19]": {"target": "Histone deacetylase 9 (Homo sapiens, UniProt Q9UKV0)", "sequence (Q9UKV0 whole entry)": "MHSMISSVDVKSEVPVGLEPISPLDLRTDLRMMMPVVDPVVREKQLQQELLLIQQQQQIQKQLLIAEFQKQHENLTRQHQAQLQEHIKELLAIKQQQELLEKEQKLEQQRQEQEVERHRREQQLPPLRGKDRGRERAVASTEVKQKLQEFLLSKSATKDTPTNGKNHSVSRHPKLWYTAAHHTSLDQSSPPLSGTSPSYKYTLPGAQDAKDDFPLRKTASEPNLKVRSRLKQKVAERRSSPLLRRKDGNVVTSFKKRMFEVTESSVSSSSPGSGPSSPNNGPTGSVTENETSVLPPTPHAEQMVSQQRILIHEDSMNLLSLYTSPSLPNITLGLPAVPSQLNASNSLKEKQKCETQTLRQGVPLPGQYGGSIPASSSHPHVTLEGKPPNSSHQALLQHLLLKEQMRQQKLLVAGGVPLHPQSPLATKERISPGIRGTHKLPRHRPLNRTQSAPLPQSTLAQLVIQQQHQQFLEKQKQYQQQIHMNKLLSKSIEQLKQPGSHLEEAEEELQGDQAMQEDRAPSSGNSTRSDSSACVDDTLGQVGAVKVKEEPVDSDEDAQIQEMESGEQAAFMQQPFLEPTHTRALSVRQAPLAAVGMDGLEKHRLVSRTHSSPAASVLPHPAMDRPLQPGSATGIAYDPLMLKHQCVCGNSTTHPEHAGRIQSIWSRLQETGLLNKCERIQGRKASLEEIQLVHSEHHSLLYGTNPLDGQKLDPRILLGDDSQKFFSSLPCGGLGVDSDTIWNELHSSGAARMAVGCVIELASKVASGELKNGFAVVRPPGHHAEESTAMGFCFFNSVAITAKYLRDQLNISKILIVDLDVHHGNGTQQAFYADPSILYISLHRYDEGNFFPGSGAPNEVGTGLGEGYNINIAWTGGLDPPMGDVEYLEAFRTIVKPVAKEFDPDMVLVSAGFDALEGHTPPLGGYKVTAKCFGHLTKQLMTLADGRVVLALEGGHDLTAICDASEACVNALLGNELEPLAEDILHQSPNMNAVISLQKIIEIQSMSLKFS", "assay": "Inhibition of HDAC9 (unknown origin) using Boc Lys(TFA) as substrate by fluorogenic assay", "method_in_brief": "as §4"}, "[20]": {"species_on_record": "Homo sapiens", "assay": "Inhibition of sodium channel (unknown origin) at 10 uM", "method_in_brief": "as §3"}, "[21]": {"assay": "Metabolic stability of the compound in C57BL/6 mouse plasma at 5 uM measured for 60 mins by LC-MS/MS analysis", "assay_type": "ADME, cell-free", "settings": "1 h"}, "[22]": {"target": "Cytochrome P450 2C19 (Homo sapiens, UniProt P33261)", "sequence (P33261 whole entry)": "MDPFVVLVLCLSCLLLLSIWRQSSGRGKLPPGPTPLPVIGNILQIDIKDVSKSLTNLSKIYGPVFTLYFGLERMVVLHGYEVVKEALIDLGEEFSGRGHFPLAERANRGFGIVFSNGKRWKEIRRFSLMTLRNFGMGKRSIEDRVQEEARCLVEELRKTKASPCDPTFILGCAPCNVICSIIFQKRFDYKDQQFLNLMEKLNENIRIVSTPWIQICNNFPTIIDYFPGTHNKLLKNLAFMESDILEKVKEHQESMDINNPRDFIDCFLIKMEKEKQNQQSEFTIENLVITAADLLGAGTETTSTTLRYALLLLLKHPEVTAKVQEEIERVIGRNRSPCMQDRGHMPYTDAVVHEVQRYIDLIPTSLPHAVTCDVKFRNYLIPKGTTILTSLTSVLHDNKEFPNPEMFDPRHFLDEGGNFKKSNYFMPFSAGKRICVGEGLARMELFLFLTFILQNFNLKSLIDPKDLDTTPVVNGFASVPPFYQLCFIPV", "assay": "Inhibition of CYP2C19 in human liver microsomes using (S)-(+)-mephenytoin as substrate incubated for 30 mins by LC-MS/MS analysis", "assay_type": "ADME"}, "[23]": {"assay": "In vivo inhibition of Class 2B HDAC in CBAxC57BL/6J mouse brain assessed as increase in tubulin acetylation at 30 to 100 mg/kg, po bid for 14.5 days by western blot analysis", "assay_type": "organism-based", "settings": "348 h, dose 30-100 mg/kg, time 14.5 day", "method_in_brief": "as §2"}, "[24]": {"assay": "Toxicity in CBAxC57BL/6J mouse assessed as effect on flaccidity at 10 to 100 mg/kg, po bid for 14.5 days", "assay_type": "organism-based", "settings": "in vivo, 348 h, dose 10-100 mg/kg, time 14.5 day", "method_in_brief": "as §1"}, "[25]": {"assay": "Metabolic stability of the compound in human plasma", "assay_type": "ADME, cell-free"}, "[26]": {"assay": "Toxicity in CBAxC57BL/6J mouse assessed as effect on struggle by tail at 10 to 100 mg/kg, po bid for 14.5 days", "assay_type": "organism-based", "settings": "in vivo, 348 h, dose 10-100 mg/kg, time 14.5 day", "method_in_brief": "as §1"}},
  "data": [
    {"smiles": "C[C@H](CN1CCC[C@@H]1C)NC(=O)c1ccc(-c2noc(C(F)(F)F)n2)cc1", "values": [
      {"measurement": "Activity", "setting": "[1]", "result": "Non-Toxic"},
      {"measurement": "Activity", "setting": "[2]", "result": "Toxic"},
      {"measurement": "Activity", "setting": "[3]", "result": "Non-Toxic"},
      {"measurement": "Activity", "setting": "[4]", "result": "Non-Toxic"},
      {"measurement": "Kd", "setting": "[5]", "result": "> 5000", "unit": "nM"},
      {"measurement": "Activity", "setting": "[6]", "result": "Non-Toxic"},
      {"measurement": "inhibition at 2 h, 10 µM", "setting": "[7]", "result": "> 50", "unit": "%"},
      {"measurement": "IC50", "setting": "[8]", "result": 20, "unit": "nM"},
      {"measurement": "IC50", "setting": "[9]", "result": "> 50000", "unit": "nM"},
      {"measurement": "Activity", "setting": "[10]", "result": "Non-Toxic"},
      {"measurement": "fraction unbound", "setting": "[11]", "result": 0.17},
      {"measurement": "IC50", "setting": "[12]", "result": 10, "unit": "nM"},
      {"measurement": "Activity", "setting": "[13]", "result": "Non-Toxic"},
      {"measurement": "T>IC50", "setting": "[14]", "result": 8, "unit": "h"},
      {"measurement": "IC50", "setting": "[15]", "result": 2000, "unit": "nM"},
      {"measurement": "Activity", "setting": "[16]", "result": "Toxic"},
      {"measurement": "inhibition", "setting": "[17]", "result": "> 80", "unit": "%"},
      {"measurement": "Activity", "setting": "[18]", "result": "Non-Toxic"},
      {"measurement": "IC50", "setting": "[19]", "result": 30, "unit": "nM"},
      {"measurement": "inhibition", "setting": "[20]", "result": "> 50", "unit": "%"},
      {"measurement": "Stabilty", "setting": "[21]", "result": "Stable"},
      {"measurement": "IC50", "setting": "[22]", "result": "> 50000", "unit": "nM"},
      {"measurement": "Activity", "setting": "[23]", "result": "Toxic"},
      {"measurement": "Activity", "setting": "[24]", "result": "Non-Toxic"},
      {"measurement": "Stabilty", "setting": "[25]", "result": "Stable"},
      {"measurement": "Activity", "setting": "[26]", "result": "Non-Toxic"}
    ]}
  ]
}
